The source of these data is ChEMBL document CHEMBL3102735, “Enhancing the pharmacodynamic profile of a class of selective COX-2 inhibiting nitric oxide donors” (Bioorg Med Chem, 2014).

For orientation: IC50 means the concentration that gives 50% inhibition. The Emax is the maximal effect, on the per cent scale that the assay sets.

In assay [1] the test system is Mus musculus. As to the kind of experiment: Antihyperalgesic activity in Swiss albino mouse assessed as reduction in carrageenan-induced inflammation at 10 mg/kg, po after 90 mins relative to control. It counts as functional. The arrangement: scale not given: the % may be the effect or the level left.
The test system of assay [2] is Mus musculus. Description: Analgesic activity in po dosed Swiss albino mouse assessed as reduction of acetic acid-induced writhing measured every 10 mins after 5 mins of administration. It counts as functional, organism-based. The procedure, abridged:
(§1)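 Male Swiss albino mice (23–25 g), compound given orally in CMC vehicle; writhing induced by 0.6% acetic acid (10 mL/kg) ip. Stretching movements counted for 10 min, starting 5 min after administration; percent reduction versus CMC-treated animals.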
In general terms: Writhing tests count abdominal constrictions after an irritant is injected.

Assay [3] relates to Mus musculus. Description: Antihyperalgesic activity in Swiss albino mouse assessed as reduction in carrageenan-induced inflammation at 10 mg/kg, po after 30 mins relative to control. It counts as functional. The arrangement: scale not given: the % may be the effect or the level left.
Assay [4] has as its system Mus musculus. As to the kind of experiment: Antihyperalgesic activity in Swiss albino mouse assessed as reduction in carrageenan-induced inflammation at 10 mg/kg, po after 120 mins relative to control. It counts as functional. More on the design: scale not given: the % may be the effect or the level left.
The subject of assay [5] is Mus musculus. Description: Antiinflammatory activity in Swiss albino mouse assessed as reduction in carrageenan-induced paw edema at 10 mg/kg, po relative to control. It counts as functional. More on the design: scale not given: the % may be the effect or the level left. The procedure, abridged: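 Intraplantar carrageenan, compound po in CMC; volume of right hind paw measured 4 h after carrageenan injection and compared with saline/carrageenan-treated controls; percent oedema reduction.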

The subject of assay [6] is Mus musculus. Description: Antihyperalgesic activity in Swiss albino mouse assessed as reduction in carrageenan-induced inflammation at 10 mg/kg, po after 60 mins relative to control. It counts as functional. More on the design: scale not given: the % may be the effect or the level left.
In assay [7] the test system is Mus musculus. As to the kind of experiment: Analgesic activity in Swiss albino mouse assessed as reduction of acetic acid-induced writhing at 10 mg/kg, po measured every 10 mins after 5 mins of administration relative to control. It counts as functional. More on the design: scale not given: the % may be the effect or the level left. The procedure, abridged: as §1

The subject of assay [8] is Liver. Description: Induction of nitric oxide production in Wistar rat liver homogenate assessed as NOx level at 1 mM after 1 to 150 mins. It counts as functional, tissue-based.
Assay [9] deals with Liver. As to the kind of experiment: Induction of nitric oxide production in Wistar rat liver homogenate assessed as nitrite level at 1 mM. It counts as functional, tissue-based. The following applies: TDE = time-dependent effect.
For assay [10], the system named is Thoracic aorta. As to the kind of experiment: Ex vivo vasorelaxant activity in Wistar rat endothelium thoracic aortic ring assessed as reduction of KCl-induced contraction. It counts as functional, tissue-based. The essentials: (§2)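 Endothelium-denuded thoracic aortic rings from male Wistar rats (250–350 g) in oxygenated Tyrode-type buffer at 37 °C, isometric tension recording. Rings precontracted with 30 mM KCl, then 3-fold increasing compound concentrations (1 nM–10 µM) added, also with 1 µM ODQ preincubated. Emax as % of KCl tone; pIC50; mean ± SE of 6–10 experiments.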

Assay [11] concerns Liver. As to the kind of experiment: Induction of nitric oxide production in Wistar rat liver homogenate assessed as nitrate level at 1 mM after 1 to 150 mins. It counts as functional, tissue-based.
Assay [12] deals with Thoracic aorta. Description: Ex vivo vasorelaxant activity in Wistar rat endothelium thoracic aortic ring assessed as reduction of KCl-induced contraction in presence of guanylate cyclase inhibitor ODQ. It counts as functional. The essentials: as §2
Assay [13] concerns Thoracic aorta. As to the kind of experiment: Ex vivo vasorelaxant activity in Wistar rat endothelium thoracic aortic ring assessed as reduction of KCl-induced contraction at 0.001 uM to 10 uM relative to control. It counts as functional. The essentials: as §2
Assay [14] concerns Liver. As to the kind of experiment: Induction of nitric oxide production in Wistar rat liver homogenate assessed as nitrite level at 1 mM after 1 to 150 mins. It counts as functional, tissue-based.
Assay [15] relates to Liver. Description: Induction of nitric oxide production in Wistar rat liver homogenate assessed as NOx level at 1 mM. It counts as functional, tissue-based. As to conditions: TDE = time-dependent effect.
Assay [16] concerns Liver. Description: Induction of nitric oxide production in Wistar rat liver homogenate assessed as nitrate level at 1 mM. It counts as functional, tissue-based. As to conditions: TDE = time-dependent effect.

Active and inactive are the calls of the source. The calls are words filed in the database; no cut-off is given here.

`Cc1ccc(-c2cc(C(F)(F)F)nn2-c2ccc(S(N)(=O)=O)cc2)cc1` [CELECOXIB]: the Activity with Mus musculus [1] is 56%; in the assay on Mus musculus [2], “Dose-dependent effect”; in the assay on Mus musculus [3], 45%; in the assay on Mus musculus [4] it was 39%; in the assay with Mus musculus [5], 17%; in the assay on Mus musculus [6], 75%. Moreover, the Activity in the assay with Mus musculus [7] was determined as 59%.
With `COc1ccc2cc([C@H](C)C(=O)OCCCCO[N+](=O)[O-])ccc2c1` [NAPROXCINOD], the Activity was 368 µM with Liver [8]; “tde” in the assay on Liver [9]; 340 µM with Liver [11]; 27.6 µM in the assay on Liver [14]; “tde” in the assay on Liver [15]; “tde” in the assay with Liver [16]. For the same molecule, the IC50 in the assay with Thoracic aorta [10] is 0.468 µM. For the same molecule, in the assay with Thoracic aorta [12], the outcome was inactive. Further, the Emax with Thoracic aorta [13] stood at 68%.
